Experimental data: ChEMBL document CHEMBL1926666, “Synthesis of novel 3-cyclohexylpropanoic acid-derived nitrogen heterocyclic compounds and their evaluation for tuberculostatic activity” (Bioorg Med Chem, 2012)
Values after ≈ are worked out from the molar mass of the structure shown.

These compounds were tested on Mycobacterium tuberculosis (assay: Antituberculosis activity against multidrug-resistant Mycobacterium tuberculosis isolate Spec. 192 by twofold serial dilution method).
Type: functional
Procedure, shortened: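 Classical two-fold test-tube serial dilution in Youmans' modified Proskauer–Beck liquid medium with 10% bovine serum. Inocula from 14-day cultures. Compounds in ethylene glycol, 10 mg/mL stock, geometric dilutions in medium; 3.1, 6.2, 12.5, 25, 50 and 100 µg/mL evaluated. Incubation at 37 °C. MIC = lowest concentration inhibiting growth relative to a compound-free tube. INH, PZA and RMP served as reference drugs.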

| SMILES | MIC [µg/mL] |
| --- | --- |
| O=[N+]([O-])c1cc(Cl)cc2[nH]c(CCC3CCCCC3)nc12 | 12.5 (≈ 40.6 µM) |
| c1cnc2[nH]c(CCC3CCCCC3)nc2c1 | 50 (≈ 218 µM) |
| Brc1cnc2[nH]c(CCC3CCCCC3)nc2c1 | 6.2 (≈ 20.1 µM) |
| O=C(CCC1CCCCC1)NN=C1SCCS1 | 100 (≈ 367 µM) |
| S=c1[nH]nc(CCC2CCCCC2)n1-c1ccc(Cl)cc1 | 100 (≈ 311 µM) |
| CSC(=S)NNC(=O)CCC1CCCCC1 | 50 (≈ 192 µM) |
| C=CCn1c(CCC2CCCCC2)n[nH]c1=S | 50 (≈ 199 µM) |
| c1ccc2c(c1)ccc1nc(CCC3CCCCC3)[nH]c12 | 1.5 (≈ 5.39 µM) |
| c1ccc2nc3cc4[nH]c(CCC5CCCCC5)nc4cc3nc2c1 | 1.5 (≈ 4.54 µM) |
| S=c1[nH]nc(CCC2CCCCC2)o1 | 25 (≈ 118 µM) |
| S=c1[nH]nc(CCC2CCCCC2)[nH]1 | 50 (≈ 237 µM) |
| CNC(=S)NNC(=O)CCC1CCCCC1 | 100 (≈ 411 µM) |
| C=CCNC(=S)NNC(=O)CCC1CCCCC1 | 100 (≈ 371 µM) |
| O=C(CCC1CCCCC1)NNC(=S)NC1CCCCC1 | 100 (≈ 321 µM) |
| O=C(CCC1CCCCC1)NNC(=S)Nc1ccc(Cl)cc1 | 50 (≈ 147 µM) |
| Cn1c(CCC2CCCCC2)n[nH]c1=S | 100 (≈ 444 µM) |
| S=c1[nH]nc(CCC2CCCCC2)n1C1CCCCC1 | 100 (≈ 341 µM) |
| CSC(=NNC(=O)CCC1CCCCC1)SC | 50 (≈ 182 µM) |
| CC1(C)CNc2nnc(CCC3CCCCC3)n2C1 | 100 (≈ 381 µM) |
| Cl.Cl.c1cc2nc(CCC3CCCCC3)[nH]c2cn1 | 25 |
| NNC(=O)c1ccncc1 [ISONIAZID] | 0.5 (≈ 3.65 µM) |
| NC(=O)c1cnccn1 [PYRAZINAMIDE] | 25 (≈ 203 µM) |
| CO[C@H]1/C=C/O[C@@]2(C)Oc3c(C)c(O)c4c(O)c(c(/C=N/N5CCN(C)CC5)c(O)c4c3C2=O)NC(=O)/C(C)=C\C=C\[C@H](C)[C@H](O)[C@@H](C)[C@@H](O)[C@@H](C)[C@H](OC(C)=O)[C@@H]1C [RIFAMPIN] | 1.2 (≈ 1.46 µM) |
